ARNT-TACC3 inh: ARNT/TACC3 interaction disruption; AlphaScreen His-ARNT PAS-B/GST-TACC3 binding, luminescence; TACC3 fragment carries E629A point mutation; inhibition, % at 9.99 µM; actives 0.66% (n = 390,000);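 active = mean inhibition of replicates at least 50% and at least half of replicates each reaching 50%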;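 also: 0% = complete ARNT plus TACC3 wells and 100% = ARNT alone without TACC3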
CAL PDZ FP-1: inhibitors of human CAL PDZ peptide binding | Q9HD26 | purified CAL PDZ, TMR-peptide fluorescence polarization, 1 h | inhibition, % at 24.9 µM | actives 0.92% (n = 300,000) | AID 602252;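 active = mean inhibition of at least 30% with at least half of replicates also reaching 30%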;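 also: 0% = DMSO neutral control and 100% = excess unlabeled competitor peptide PRC23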
CAL PDZ FP-2: blocks peptide binding to human CAL PDZ domain. Q9HD26. purified CAL PDZ, TMR-peptide fluorescence polarization, 1 h. inhibition, % at 20 µM. actives 0.02% (n = 330,000). AID 504414;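 active = highest replicate inhibition of at least 40%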;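 also: plate controls were DMSO neutral control wells for no effect and unlabeled competitor peptide control wells for full effect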
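Control set: unlabelled peptide and DMSO controls / Material: purified CerCALP PDZ construct / Timing: 1 h incubation at room temperature before polarization reading / Doses: 20 µM, one dose / Detection: fluorescence polarization (mP)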
CaV13 FRET inh: Primary screen for inhibitors of IQ motif and Ca2+-dependent inactivation inhibitor domain binding in CACNA1D, Förster resonance energy transfer in living cells, …; HEK cells, CFP/YFP FRET ICDI-IQ, plate reader, 10 min; percent FRET-ratio fall versus neutral wells; actives 0.098% (n = 340,000); AID 743397; inhibition, % at 12.3 µM;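 active = mean replicate inhibition of at least 30% and at least 1% of replicates passing that level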;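 also: 0% = median of the neutral control wells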
AlphaScreen ctr: AlphaScreen artifact in ARNT/TACC3 counter-screen; shares compounds with ARNT-TACC3 inh; His-ARNT PASB-GST AlphaScreen artifact counter-screen, luminescence; AC50, µM (highest dose often 68 µM), without a hit: top-dose activity change, negative = signal decrease; actives 50% (n = 1,200); AID 651705;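 active = every separate test run was called active for a drop in luminescence, with AC50 within twice the top valid dose, actives reach about 71 µM in these data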
Starred values were filed as active, the others as inactive; x = no result given; + = active, no number; [ ] = remark or other dose. This is a sample that favours compounds with a hit; in the whole collection about 1.2% have one here.

SMILES	ARNT-TACC3 inh	CAL PDZ FP-1	CAL PDZ FP-2	CaV13 FRET inh	AlphaScreen ctr
O=C(N[C@H]1CC[C@@H](CCn2cc(-c3ccccc3)nn2)O[C@@H]1CO)c1cnccn1	+	x	x	x	-3%[42 µM]
Cc1nnc(-c2ccccc2)c(=O)n1/N=C/c1c(O)ccc2ccccc12	62*	-1	0	x	64µM*
O=c1[nH]c(CN2CCN(c3ccccc3)CC2)nc2scc(-c3ccccc3)c12	0	-5	-1	-16	x
O=C1CN(C(=O)COC(=O)c2ccc([N+](=O)[O-])o2)c2ccccc2N1	42*	0	2	-3	-1%
CC(=O)c1cccc(-c2ccc3c(=O)[nH]c(Nc4ccccc4)cc3c2)c1	33*	-5	1	-10	-21%
COc1ccc(CN(C)C[C@H]2Oc3ccc(NS(=O)(=O)c4ccccc4)cc3C(=O)N([C@H](C)CO)C[C@@H]2C)cc1	15	x	x	x	x
CC1CCN(C(=O)COC(=O)c2ccc([N+](=O)[O-])o2)CC1	18*	2	1	-8	-5%
COc1cccc(NC(=O)c2ccccc2Br)c1	-3	x	-1	-4	x
Cc1ccsc1C(=O)Nc1nnc(-c2ccco2)o1	54*	2	-1	-5	48µM*
C[C@@H]1CN([C@H](C)CO)C(=O)c2cc(C#CC3(O)CCCC3)cnc2O[C@@H]1CN(C)Cc1ccccn1	5	x	x	x	x
C[C@H](CO)N1C[C@H](C)[C@@H](CN(C)Cc2ccncc2)Oc2ccc(NS(=O)(=O)c3cccs3)cc2CC1=O	2	x	x	x	x
C[C@@H]1CN([C@H](C)CO)C(=O)c2cc(NC(=O)Cc3ccccc3)ccc2O[C@@H](C)CCCCO[C@H]1CN(C)S(=O)(=O)c1cccs1	8	x	x	x	x
CCCCNC(=O)c1cc2c(=O)n3cccc(C)c3nc2n(CCN2CCOCC2)c1=N	5	-1	1	x	x
O=C(COC(=O)c1ccc(Cl)nc1)Nc1nnc(-c2ccccc2)o1	79*	-4	0	-5	-14%
C=CCSc1nnc(-c2cccc3ccccc23)o1	57*	-1	0	-10	34µM*
CC(=O)Nc1ccc(N2C(=O)CC(N3CCN(Cc4ccc5c(c4)OCO5)CC3)C2=O)cc1 (stereo not drawn)	-3	-7	-1	-5	x
CCCc1nnc(NS(=O)(=O)c2ccc(C)cc2)o1	64*	0	1	-6	0%
COc1ccc(Nc2nc(N)nc(CN(C)C3CCCCC3)n2)cc1	56*	0	0	x	-10%
CC(=O)c1cccc(NC(=O)c2ccccc2-c2ccccc2C(=O)O)c1	-7	-2	0	-5	x
C[C@@H]1CCCCO[C@@H](CN(C)Cc2ccncc2)[C@H](C)CN([C@H](C)CO)C(=O)c2cc(NS(=O)(=O)c3cccs3)ccc2O1	-5	x	x	x	x
CN(C)S(=O)(=O)N1CCN(S(=O)(=O)c2ccc(F)cc2)CC1	51*	10	-2	-5	0%
COc1cc(/C=N/NC(=O)c2cccc(N3CCCC3=O)c2)ccc1O	1	-1	0	-3	x
CCCCC(=O)NNC(=S)NC(=O)c1ccc(C)cc1	24	7	1	4	x
O=C(NC[C@@H]1[C@H](c2ccccc2)[C@H](CO)N1Cc1ccccn1)C1CCCC1	53*	x	x	x	-25%[42 µM]
O=C(NC[C@@H]1[C@H](c2ccccc2)[C@H](CO)N1Cc1ccccn1)C1CCC1	60*	x	x	x	-22%[42 µM]
SMILES	ARNT-TACC3 inh	CAL PDZ FP-1	CAL PDZ FP-2	CaV13 FRET inh	AlphaScreen ctr
COCc1cn(CC[C@@H]2CC[C@H](NC(=O)c3ccccc3)[C@@H](CO)O2)nn1	-13	x	x	x	x
COc1ccccc1N1CCN(C(=O)c2c(-c3c(F)cccc3Cl)noc2C)CC1	1	0	0	-10	x
COc1ccc2nc(-c3ccccn3)[nH]c2c1	40*	-9	0	21	-7%
O=C(C[C@@H]1C[C@@H]2c3cc(NC(=O)Nc4ccccc4F)ccc3O[C@@H]2[C@H](CO)O1)NCC1CC1	7	x	x	x	x
CC(C)(C)CCNc1nc(-c2ccccn2)nnc1-c1ccccc1	x	x	x	x	2.2µM*
Oc1cc(Nc2ccncc2)cc2cccnc12	73*	0	0	-10	7.9µM*
c1ccc(-c2nnc(-c3ccccn3)nc2NCCc2ccccn2)cc1	x	x	x	x	1.8µM*
CCCOc1cc(N(CC)CC)ccc1/C=C(/C#N)c1nc2ccc(C)cc2[nH]1	4	-6	-2	-15	x
c1ccc(-c2nnc(-c3ccccn3)nc2NCCN2CCOCC2)cc1	x	x	x	x	0.83µM*
Cc1c(NC(=S)N/N=C/c2ccc(O)cc2)c(=O)n(-c2ccccc2)n1C	2	-5	-3	x	x
N#Cc1ccc(C(=O)Nc2nnc(-c3ccco3)o2)cc1	40*	-12	0	-6	-38%
Cc1nc2ccccn2c1C(=O)NNC(=S)Nc1ccc(Cl)cc1	4	-3	-1	-5	x
N/C(=N\NS(=O)(=O)c1ccccc1Cl)c1ccccn1	55*	-2	-1	-17	-9%
O=C1C=C(O)c2cccc(O)c2C1=O	52*	-2	2	x	-8%
CC(=O)c1cccc(NC(=O)N2CCCC2C(=O)NCc2ccccc2)c1 (stereo not drawn)	21*	2	-2	-5	7%
C[C@@H]1CN([C@@H](C)CO)C(=O)c2cc(-c3cccnc3)cnc2O[C@H]1CN(C)C(=O)C1CCC1	3	x	x	x	x
O=[N+]([O-])c1ccc(O)c2cccnc12	18	6	0	-5	x
O=C(C[C@@H]1CC[C@H]2[C@@H](COC[C@@H](O)CN2Cc2ccncc2)O1)NCc1ccccc1Cl	-6	x	x	x	x

High-throughput results (PubChem)
